Data taken from ChEMBL document CHEMBL4052732, “Design, synthesis and biological evaluation of GPR55 agonists” (Bioorg Med Chem, 2017).

Tests used:
[1] = target: T1, G-protein coupled receptor 55 (Homo sapiens, UniProt Q9Y2T6); experiment: Agonist activity at beta-galactosidase enzyme fragment-fused GPR55 (unknown origin) expressed in CHOK1 cells assessed as increase in N-terminal deletion beta-galactosidase mutant-tagged beta arrestin recruitment measured for 1 sec by chemiluminescence based pathhunter assay; format: functional, cell-based
Outline: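 CHO-K1 cells stably co-expressing the receptor–β-gal fragment fusion and the β-arrestin–deletion-mutant fusion, kept in selection medium, passaged up to 10 times. Ligands tested from 0.5 nM to 30 μM. Chemiluminescent substrate signal read at room temperature for 1 s. Vehicle readings subtracted from ligand readings (RLU), and EC50 obtained from these values. LPI served as positive control. Run in triplicate, repeated at least 3 times.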
Target sequence in this assay (Q9Y2T6 whole entry, looked up, stated change not applied, the tested form may be a part): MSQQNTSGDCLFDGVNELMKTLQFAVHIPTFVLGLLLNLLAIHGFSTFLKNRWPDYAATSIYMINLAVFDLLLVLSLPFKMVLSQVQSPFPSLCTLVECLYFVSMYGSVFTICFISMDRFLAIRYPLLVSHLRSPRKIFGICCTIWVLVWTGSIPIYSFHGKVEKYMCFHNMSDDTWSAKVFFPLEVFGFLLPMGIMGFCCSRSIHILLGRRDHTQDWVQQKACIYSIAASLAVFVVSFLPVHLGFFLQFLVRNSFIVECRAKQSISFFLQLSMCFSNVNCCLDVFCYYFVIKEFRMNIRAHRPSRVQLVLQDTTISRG

Cannabinoid receptor 1 = Cannabinoid receptor 1 (Homo sapiens, UniProt P21554); experiment: Agonist activity at human brain CB1 receptor expressed in U2OS cells assessed as increase in beta arrestin recruitment after 60 mins by fluorescence assay; format: functional, cell-based
[2] = target: T1, G-protein coupled receptor 55; experiment: Agonist activity at HA-epitope-tagged variant of GPR55E with serine enhanced C terminus (unknown origin) expressed in human U2OS cells assessed as increase in GFP-tagged beta arrestin2 recruitment after 75 mins by fluorescence assay; format: cell-based
Target sequence in this assay (Q9Y2T6 whole entry, looked up, the tested form may be a part): as the sequence (Q9Y2T6 whole entry, looked up, stated change not applied, the tested form may be a part) above

Cannabinoid receptor 2 = Cannabinoid receptor 2 (Homo sapiens, UniProt P34972); experiment: Agonist activity at human CB2 receptor expressed in U2OS cells assessed as increase in GFP-tagged beta arrestin recruitment after 75 mins by fluorescence assay; format: functional, cell-based
Cannabinoid receptor 2, sequence (P34972 whole entry): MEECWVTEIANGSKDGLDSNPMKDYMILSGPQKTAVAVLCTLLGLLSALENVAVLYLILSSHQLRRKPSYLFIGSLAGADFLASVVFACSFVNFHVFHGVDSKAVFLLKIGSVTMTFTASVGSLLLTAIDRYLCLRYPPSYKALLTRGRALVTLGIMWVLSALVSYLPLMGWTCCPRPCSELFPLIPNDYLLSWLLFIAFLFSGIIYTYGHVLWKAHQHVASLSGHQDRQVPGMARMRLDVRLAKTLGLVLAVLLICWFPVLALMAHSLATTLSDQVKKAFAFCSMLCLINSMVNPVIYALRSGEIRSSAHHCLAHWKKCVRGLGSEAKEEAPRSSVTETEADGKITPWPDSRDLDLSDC

Cannabinoid receptor 1, sequence (P21554 whole entry): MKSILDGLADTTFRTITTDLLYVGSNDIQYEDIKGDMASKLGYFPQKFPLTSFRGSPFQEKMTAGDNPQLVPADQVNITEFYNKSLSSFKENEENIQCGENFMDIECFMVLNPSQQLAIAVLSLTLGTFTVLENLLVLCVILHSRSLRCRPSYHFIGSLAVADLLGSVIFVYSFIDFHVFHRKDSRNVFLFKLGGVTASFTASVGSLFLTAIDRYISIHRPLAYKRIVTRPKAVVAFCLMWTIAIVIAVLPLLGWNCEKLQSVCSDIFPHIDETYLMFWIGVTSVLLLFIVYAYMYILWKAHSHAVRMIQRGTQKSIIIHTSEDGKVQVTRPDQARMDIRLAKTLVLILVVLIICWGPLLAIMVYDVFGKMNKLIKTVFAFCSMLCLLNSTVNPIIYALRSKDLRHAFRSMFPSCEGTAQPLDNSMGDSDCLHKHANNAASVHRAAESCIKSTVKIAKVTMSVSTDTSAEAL

EC50 [1]	SMILES	also measured
2 µM	COc1ccccc1/C=C/C(=O)NC(=S)Nc1ccc(S(=O)(=O)N(Cc2cccc(O)c2)c2ccccc2)cc1	–
0.9 µM	O=C(NC(=S)Nc1ccc(S(=O)(=O)N(Cc2ccncc2)c2ccccc2)cc1)c1ccc2cccnc2c1	–
0.7 µM	COc1ccccc1/C=C/C(=O)NC(=S)Nc1ccc(S(=O)(=O)N(CCO)c2ccccc2)cc1	–
6 µM	O=C(NC(=S)Nc1ccc(S(=O)(=O)N(Cc2ccc(CO)o2)c2ccccc2)cc1)c1ccc2cc(CCO)ccc2c1	–
–	COc1ccc2cc(C)c3nnc(SCC(=O)Nc4nc(-c5ccc(F)cc5)cs4)n3c2c1	EC50 (Cannabinoid receptor 1): > 30 µM; EC50 [2]: 0.16 µM; EC50 (Cannabinoid receptor 2): > 30 µM
0.3 µM	CN(c1ccccc1)S(=O)(=O)c1ccc(NC(=S)NC(=O)c2ccc3cc(CCO)ccc3c2)cc1	–
–	Cc1cccc(N2CCN(C(=O)c3cc(S(=O)(=O)N(C)C)ccc3N3CCCC3)CC2)c1C	EC50 (Cannabinoid receptor 1): > 30 µM; EC50 [2]: 0.26 µM; EC50 (Cannabinoid receptor 2): > 30 µM
> 30 µM	COc1ccccc1/C=C/C(=O)NC(=S)Nc1ccc(S(=O)(=O)NCC(O)CO)cc1 (stereo not given)	–
2 µM	COc1ccccc1/C=C/C(=O)NC(=S)Nc1ccc(S(=O)(=O)N(Cc2ccccc2O)c2ccccc2)cc1	–
0.5 µM	O=C(NC(=S)Nc1ccc(S(=O)(=O)N(Cc2ccc(O)cc2)c2ccccc2)cc1)c1ccc2cccnc2c1	–
–	COc1ccccc1/C=C/C(=O)NC(=S)Nc1ccc(S(=O)(=O)N(C)c2ccccc2)cc1	EC50 (Cannabinoid receptor 1): > 30 µM; EC50 [2]: 0.11 µM; EC50 (Cannabinoid receptor 2): > 30 µM
> 30 µM	COc1ccccc1/C=C/C(=O)NC(=S)Nc1ccc(S(=O)(=O)Nc2onc(C)c2C)cc1	–
0.1 µM	COc1ccccc1/C=C/C(=O)NC(=S)Nc1ccc(S(=O)(=O)N(Cc2ccc(CO)o2)c2ccccc2)cc1	–
0.5 µM	COc1ccccc1/C=C/C(=O)NC(=S)Nc1ccc(S(=O)(=O)N(C)c2ccncc2)cc1	–
0.3 µM	COc1ccccc1/C=C/C(=O)NC(=S)Nc1ccc(S(=O)(=O)N(Cc2ccncc2)c2ccccc2)cc1	–
0.5 µM	COc1ccccc1/C=C/C(=O)NC(=S)Nc1ccc(S(=O)(=O)N(Cc2ccc(O)cc2)c2ccccc2)cc1	–
0.2 µM	O=C(NC(=S)Nc1ccc(S(=O)(=O)N(CCO)c2ccccc2)cc1)c1ccc2cccnc2c1	–
1 µM	CN(c1ccccc1)S(=O)(=O)c1ccc(NC(=S)NC(=O)c2ccc3cccnc3c2)cc1	–
0.6 µM	O=C(NC(=S)Nc1ccc(S(=O)(=O)N(Cc2ccc(CO)o2)c2ccccc2)cc1)c1ccc2cccnc2c1	–
> 30 µM	CN(c1ccccc1)S(=O)(=O)c1ccc(NC(=S)NC(=O)c2cnc3ccccc3c2)cc1	–
> 30 µM	COc1ccccc1/C=C/C(=O)NC(=S)Nc1ccc(S(=O)(=O)NCCO)cc1	–
20 µM	O=C(NC(=S)Nc1ccc(S(=O)(=O)N(CCO)c2ccccc2)cc1)c1ccc2cc(CCO)ccc2c1	–
0.6 µM	COc1ccccc1/C=C/C(=O)NC(=S)Nc1ccc(S(=O)(=O)Nc2ccccc2)cc1	–
4 µM	CN(c1ccccc1)S(=O)(=O)c1ccc(NC(=S)NC(=O)c2ccc3cc(CO)ccc3c2)cc1	–
